{"source": "paper PMC3058505", "about": "(Hepatology (Baltimore, Md.), 2010)", "key": {"[1]": {"biological_target": "endogenous NS3/4A protease from replicon microsomes (Hepatitis C virus genotype 1b, UniProt Q9WMX2)", "sequence (Q9WMX2 1027-1657)": "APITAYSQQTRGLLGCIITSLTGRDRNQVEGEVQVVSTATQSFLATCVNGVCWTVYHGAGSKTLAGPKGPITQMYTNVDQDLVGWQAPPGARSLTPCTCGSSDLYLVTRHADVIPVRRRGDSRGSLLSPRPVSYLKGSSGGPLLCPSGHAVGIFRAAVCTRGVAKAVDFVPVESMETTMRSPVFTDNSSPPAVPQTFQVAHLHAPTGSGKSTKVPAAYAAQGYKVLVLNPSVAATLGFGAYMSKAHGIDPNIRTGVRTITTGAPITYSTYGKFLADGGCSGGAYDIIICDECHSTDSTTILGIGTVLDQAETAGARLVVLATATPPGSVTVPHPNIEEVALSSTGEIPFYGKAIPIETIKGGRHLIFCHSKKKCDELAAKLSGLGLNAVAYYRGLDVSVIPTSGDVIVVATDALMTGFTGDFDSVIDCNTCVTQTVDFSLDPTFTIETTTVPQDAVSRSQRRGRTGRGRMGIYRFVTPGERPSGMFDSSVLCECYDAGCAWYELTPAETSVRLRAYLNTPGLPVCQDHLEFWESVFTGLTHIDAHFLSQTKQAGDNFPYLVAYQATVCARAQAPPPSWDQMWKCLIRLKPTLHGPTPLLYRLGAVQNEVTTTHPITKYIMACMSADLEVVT", "sequence (Q9WMX2 1658-1711)": "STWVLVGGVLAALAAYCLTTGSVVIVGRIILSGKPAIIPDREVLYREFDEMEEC", "format": "biochemical"}, "[2]": {"biological_target": "HCV NS3/4A protease (recombinant) (Hepatitis C virus genotype 1b, UniProt O92972)", "sequence (O92972 1013-1207, looked up, natural form)": "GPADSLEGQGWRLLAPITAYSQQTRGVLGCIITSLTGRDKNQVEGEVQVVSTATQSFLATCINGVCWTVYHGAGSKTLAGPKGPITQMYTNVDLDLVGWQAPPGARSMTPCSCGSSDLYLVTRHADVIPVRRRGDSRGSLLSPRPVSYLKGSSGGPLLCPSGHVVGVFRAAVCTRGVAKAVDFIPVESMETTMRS", "assay": "SensoLyte 620 HCV Protease Assay with recombinant NS3/4A protease", "format": "biochemical"}, "[3]": {"test_system": "HCV NS5A and core protein in NS or FL replicons", "assay": "Western blot of HCV proteins in NS and FL replicons", "format": "cell-based, hepatitis C virus", "details": "biliverdin 20 µM, BR 200 µM or FeCl2 100 µM for 24 h; both replicon lines", "how_it_was_run": "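Log-phase NS (Huh5-15) or FL (Huh7.5 Con1) replicon cells were treated for 24 h. BV and BR were dissolved in 0.2 N NaOH, with vehicle controls. Cells were then lysed and analysed by Western blot with enhanced chemiluminescence detection. Band intensities were quantified by densitometry.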"}, "replicon cells": {"test_system": "replicon cells", "assay": "Proliferation and cytotoxicity assays", "format": "cell-based, human", "details": "medium containing 5 or 10% FBS"}, "[4]": {"test_system": "J6/JFH infectious HCV in Huh7.5 cells", "assay": "J6/JFH HCV infection of Huh7.5 cells", "format": "cell-based, hepatitis C virus", "details": "BV 20–200 µM, 72 h; HCV polyvalent sera immunoreactivity and HCV RNA", "how_it_was_run": "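Huh7.5 cells were inoculated with infectious J6/JFH HCV and passed. They were then treated with BV at 0, 20 or 200 µM for 72 h. Cells were fixed in absolute methanol, washed in PBS and stained with genotype 2A polyvalent human serum. Detection used an anti-human alkaline phosphatase conjugate and photomicroscopy. HCV RNA was measured by ΔCT real-time RT-PCR, 3–5 determinations per group, mean ± SEM.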"}, "[5]": {"test_system": "HCV replication in FL or NS replicons", "format": "cell-based, hepatitis C virus", "details": "50 or 100 µM BV overnight with α-interferon", "how_it_was_run": "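Cell lines were Huh7.5 cells with full-length Con1 replicons (FL) and Huh5-15 cells with subgenomic replicons (NS). They received α-interferon alone or with BV. BV was dissolved in 0.2 N NaOH, and controls got the same NaOH volume. HCV RNA was measured by real-time RT-PCR using the comparative cycle threshold (ΔCT) method. Values are mean ± SEM of 3 determinations per point.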"}, "[6]": {"test_system": "HCV replication in Huh5-15NS replicon", "assay": "HCV replication in non-structural", "format": "cell-based, hepatitis C virus", "details": "for Relative [HCV] [ΔCΤ]: Huh5-15NS, control = 1.0", "how_it_was_run": "(§1)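 Log-phase replicon cells were incubated overnight with hemin (0, 5, 10 or 20 µM) or control vehicle. Cells were Huh7.5FL (full-length Con1) or Huh5-15NS (subgenomic). Relative HCV RNA was found by real-time RT-PCR with the comparative cycle threshold (ΔCT) method and normalised to vehicle control = 1.0. Each value is the mean of four determinations.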"}, "[7]": {"test_system": "HCV replication in Huh7.5FL Con1 replicon", "assay": "HCV replication in full-length", "format": "cell-based, hepatitis C virus", "details": "for Relative [HCV] [ΔCΤ]: Huh7.5FL, control = 1.0", "how_it_was_run": "as §1"}}, "note": "Where a name gives a salt, the structure may show the parent alone.", "data": [{"molecule": "C=CC1=C(C)/C(=C/C2=NC(=C\\c3[nH]c(/C=C4\\NC(=O)C(C)=C4C=C)c(C)c3CCC(=O)O)/C(CCC(=O)O)=C2C)NC1=O", "note": "[Biliverdin, biliverdin-IX-α hydrochloride]", "values": [{"measurement": "Inhibition of endogenous NS3/4A protease", "setting": "[1]", "value": "potently inhibited"}, {"measurement": "Ki", "setting": "[2]", "value": 600, "unit": "nM"}, {"measurement": "Mode of inhibition of NS3/4A protease", "setting": "[2]; Lineweaver-Burk plots", "value": "mixed competitive and non-competitive inhibition"}, {"measurement": "Effect of BV combined with #25346 on protease activity", "setting": "[2]; assays in the presence of both BV and #25346", "value": "additive effect"}, {"measurement": "Effect on HCV protein expression by Western blot", "setting": "[3]", "value": "decreased NS5A"}, {"measurement": "Effect on cellular proliferation or toxicity", "setting": "replicon cells", "value": "no effect"}, {"measurement": "Effect on Huh7.5 cell infection with J6/JFH", "setting": "[4]", "value": "markedly decreased"}, {"measurement": "Effect on α-interferon antiviral activity", "setting": "[5]", "value": "clear additive effect"}]}, {"molecule": "hemin [Heme]", "values": [{"measurement": "Relative [HCV] [ΔCΤ]", "setting": "[6]; heme 5 uM overnight", "value": 0.27}, {"measurement": "Relative [HCV] [ΔCΤ]", "setting": "[6]; heme 10 uM overnight", "value": 0.09}, {"measurement": "Relative [HCV] [ΔCΤ]", "setting": "[6]; heme 20 uM overnight", "value": 0.03}, {"measurement": "Lowest level at which antiviral effect is apparent", "setting": "[6]; NS replicon, overnight incubation with hemin", "value": 5, "unit": "µM"}, {"measurement": "Lowest level at which antiviral effect is apparent", "setting": "[7]; FL replicon, overnight incubation with hemin", "value": 5, "unit": "µM"}, {"measurement": "Relative [HCV] [ΔCΤ]", "setting": "[7]; heme 5 uM overnight", "value": 0.22}, {"measurement": "Relative [HCV] [ΔCΤ]", "setting": "[7]; heme 10 uM overnight", "value": 0.08}, {"measurement": "Relative [HCV] [ΔCΤ]", "setting": "[7]; heme 20 uM overnight", "value": 0.04}]}, {"molecule": "[Cl][Fe][Cl]", "note": "[FeCl2]", "values": [{"measurement": "Effect on HCV protein expression by Western blot", "setting": "[3]", "value": "decreased NS5A and core protein"}]}, {"molecule": "C=CC1=C(C)/C(=C/c2[nH]c(Cc3[nH]c(/C=C4\\NC(=O)C(C)=C4C=C)c(C)c3CCC(=O)O)c(CCC(=O)O)c2C)NC1=O", "note": "[BR, bilirubin]", "values": [{"measurement": "Effect on HCV protein expression by Western blot", "setting": "[3]", "value": "decreased NS5A"}, {"measurement": "Effect on cellular proliferation or toxicity", "setting": "replicon cells", "value": "no effect"}]}]}
